Experimental data taken from publication PMC9513682 (RSC Advances, 2022).

How the values were obtained:
[1] = biological target: B-RAF(V600E) (Homo sapiens, UniProt P15056, V600E); assay: B-RAF; assay type: biochemical; conditions: for IC50: B-RAF (V600E) IC50, n = 3; for selectivity for B-RAFV600E kinase over B-RAF wild-type kinase: ratio of kinase IC50 values
[2] = biological target: B-RAF (wild-type) (Homo sapiens, UniProt P15056); assay: B-RAF; assay type: biochemical
[3] = test system: WM266.4 melanoma cells; assay: MTT cytotoxicity assay, B-RAFV600E-mutated melanoma cells; assay type: cell-based; conditions: for potency against WM266.4 melanoma cells relative to dabrafenib: WM266.4 cells
How it was run: (§1)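 WM266.4 (B-RAFV600E) and Sk-mel-23 (B-RAF wild type) melanoma cells were grown in DMEM with FBS, penicillin and streptomycin at 37 °C under CO₂. […] MTT reagent was added and cells re-incubated; absorbance was read at 590 nm. IC50 was taken from concentration–inhibition curves (n = 3).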

[4] = test system: Sk-mel-23 melanoma cells; assay: MTT cytotoxicity assay, B-RAF wild type melanoma cells; assay type: cell-based; conditions: Homo sapiens, SK-MEL-23, 48 h, read-out: Sk-mel-23 IC50
How it was run: as §1

[5] = test system: phosphorylation of downstream ERK1/2 (pT202/Y204) in WM266.4 cells; assay: Cell-based B-RAFV600E kinase assay; conditions: for pERK 1/2: WM266.4 cell line, mean ± standard error of two experiments
How it was run: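 Phospho-ERK1/2 (pT202/Y204) and total ERK1/2 were measured by a single-step sandwich ELISA (affinity-tagged capture antibody, reporter-conjugated detector antibody). pERK was reported in ng/mL as duplicate determinations. % inhibition was calculated against untreated control cells, as mean ± S.E. of two experiments.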

B-RAF(V600E), sequence (P15056 whole entry V600E): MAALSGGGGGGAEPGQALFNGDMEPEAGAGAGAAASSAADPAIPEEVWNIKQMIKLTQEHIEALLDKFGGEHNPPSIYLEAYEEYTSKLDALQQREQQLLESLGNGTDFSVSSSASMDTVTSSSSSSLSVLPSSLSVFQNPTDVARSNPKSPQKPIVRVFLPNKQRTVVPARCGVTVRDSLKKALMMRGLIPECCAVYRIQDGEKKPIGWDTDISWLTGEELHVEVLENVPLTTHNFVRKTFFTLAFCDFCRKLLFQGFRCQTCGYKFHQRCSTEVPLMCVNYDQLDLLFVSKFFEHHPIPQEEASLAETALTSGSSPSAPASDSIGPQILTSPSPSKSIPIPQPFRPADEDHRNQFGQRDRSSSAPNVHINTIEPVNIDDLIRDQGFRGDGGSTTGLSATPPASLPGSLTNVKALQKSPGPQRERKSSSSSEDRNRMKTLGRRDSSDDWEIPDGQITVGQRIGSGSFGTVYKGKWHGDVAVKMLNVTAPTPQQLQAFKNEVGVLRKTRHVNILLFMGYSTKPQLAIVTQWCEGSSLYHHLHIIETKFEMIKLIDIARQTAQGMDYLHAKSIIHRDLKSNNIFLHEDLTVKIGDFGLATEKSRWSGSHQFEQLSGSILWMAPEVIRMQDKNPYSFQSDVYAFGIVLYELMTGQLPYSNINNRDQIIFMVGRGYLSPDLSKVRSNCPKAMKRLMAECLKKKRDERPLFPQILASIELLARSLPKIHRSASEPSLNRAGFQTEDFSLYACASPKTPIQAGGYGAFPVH
B-RAF (wild-type), sequence (P15056 whole entry): as the sequence (P15056 whole entry V600E) above, with E600V counted along it

Compound | IC50 [1] | selectivity for B-RAFV600E kinase over B-RAF wild-type kinase [1] | IC50 [2] | potency against WM266.4 melanoma cells relative to dabrafenib [3] | IC50 [4] | other results
Cc1ccc(C(CS(=O)(=O)c2ccccc2)=NNC(N)=S)cc1 [Compound 3, 2-Benzenesulfonyl-1-p-tolyl-ethanone thiosemicarbazone] | 115 ± 6 nM | – | – | – | – | –
Cc1ccc(C(CS(=O)(=O)c2ccccc2)=NNc2nc(C)c(N=Nc3ccccc3)s2)cc1 [Compound 7a, N-(2-Benzenesulfonyl-1-p-tolyl-ethylidene)-N′-(4-methyl-5-phenylazo-thiazol-2-yl)-hydrazine] | 199 ± 10 nM | – | – | – | – | –
Cc1ccc(C(CS(=O)(=O)c2ccccc2)=NNc2nc(C)c(N=Nc3cccc(C)c3)s2)cc1 [Compound 7b, N-(2-Benzenesulfonyl-1-p-tolyl-ethylidene)-N′-(4-methyl-5-m-tolylazo-thiazol-2-yl)-hydrazine] | 36.3 ± 1.9 nM | approximately four | 124 ± 6.6 nM | three to five | 7870 ± 400 nM | pERK 1/2 [5]: 1.339 ± 0.035 ng mL^−1
Cc1ccc(N=Nc2sc(NN=C(CS(=O)(=O)c3ccccc3)c3ccc(C)cc3)nc2C)cc1 [Compound 7c, N-(2-Benzenesulfonyl-1-p-tolyl-ethylidene)-N′-(4-methyl-5-p-tolylazo-thiazol-2-yl)-hydrazine] | 108 ± 5.6 nM | – | – | – | – | –
Cc1ccc(C(CS(=O)(=O)c2ccccc2)=NNC2=NC(=O)C(=NNc3ccccc3)S2)cc1 [Compound 11a, 2-[N′-(2-Benzenesulfonyl-1-p-tolyl-ethylidene)-hydrazino]-5-(phenyl-hydrazono)-thiazol-4-one] | 84.9 ± 4.4 nM | approximately four | 361 ± 19.4 nM | three to five | 430 ± 20 nM | –
Cc1ccc(C(CS(=O)(=O)c2ccccc2)=NNC2=NC(=O)C(=NNc3ccc(Cl)cc3)S2)cc1 [Compound 11b, 2-[N′-(2-Benzenesulfonyl-1-p-tolyl-ethylidene)-hydrazino]-5-[(4-chloro-phenyl)-hydrazono]-thiazol-4-one] | 185 ± 9.6 nM | – | – | – | – | –
Cc1ccc(C(CS(=O)(=O)c2ccccc2)=NNC2=NC(=O)C(=NNc3ccc([N+](=O)[O-])cc3)S2)cc1 [Compound 11c, 2-[N′-(2-Benzenesulfonyl-1-p-tolyl-ethylidene)-hydrazino]-5-[(4-nitro-phenyl)-hydrazono]-thiazol-4-one] | 95.4 ± 5 nM | – | 229 ± 12.3 nM | 11 fold | 22300 ± 1140 nM | –
Cc1ccc(C(CS(=O)(=O)c2ccccc2)=NN=C2N=C(c3ccc(Br)cc3)CS2)cc1 [Compound 13a, N-(2-Benzenesulfonyl-1-p-tolyl-ethylidene)-N′-[4-(4-bromo-phenyl)-5H-thiazol-2-ylidene]-hydrazine] | 23.1 ± 1.2 nM | approximately four | 97.9 ± 5.2 nM | three to five | 50200 ± 2560 nM | –
Cc1ccc(C(CS(=O)(=O)c2ccccc2)=NN=C2N=C(c3ccc(C)cc3)CS2)cc1 [Compound 13b, N-(2-Benzenesulfonyl-1-p-tolyl-ethylidene)-N′-(4-p-tolyl-5H-thiazol-2-ylidene)-hydrazine] | 206 ± 11 nM | – | – | – | – | –
Cc1ccc(C(CS(=O)(=O)c2ccccc2)=NNc2nc(-c3ccc(OCCCCOc4ccc(-c5csc(NN=C(CS(=O)(=O)c6ccccc6)c6ccc(C)cc6)n5)cc4)cc3)cs2)cc1 [Compound 15, 1,1′-[1,4-Butanediylbis(oxy)]bis[4-(2-{[2-(benzenesulfonyl)-1-(p-tolyl)ethylidene]-hydrazino}thiazol-4-yl)benzene]] | 51.9 ± 2.7 nM | 5 fold | 251 ± 13.5 nM | – | 17600 ± 890 nM | cytotoxic potency toward WM266.4 rather than Sk-mel-23 melanoma cells ([3]; WM266.4 (B-RAFV600E-mutated) versus Sk-mel-23 (B-RAF wild type)): equal potency
NC(=S)NN=C(CS(=O)(=O)c1ccccc1)c1ccc(F)cc1 [Compound 17, 2-Benzenesulfonyl-1-(4-fluorophenyl)-ethanone thiosemicarbazone] | 68.2 ± 3.5 nM | – | 153 ± 8.2 nM | 11 fold | 12400 ± 630 nM | activity toward B-rafV600E as share of the activity of dabrafenib ([1]; relative to dabrafenib): 70%
COc1ccc(-c2csc(NN=C(CS(=O)(=O)c3ccccc3)c3ccc(F)cc3)n2)cc1 [Compound 19, N-[2-Benzenesulfonyl-1-(4-fluorophenyl)-ethylidene]-N′-[4-(4-methoxyphenyl)thiazol-2-yl]-hydrazine] | 116 ± 8 nM | – | – | – | – | –
CC(C)(C)c1nc(-c2cccc(NS(=O)(=O)c3c(F)cccc3F)c2F)c(-c2ccnc(N)n2)s1 [Dabrafenib, dabrafenib] | – | – | – | – | 9030 ± 460 nM | pERK 1/2 [5]: 0.769 ± 0.018 ng mL^−1; % inhibition of pERK 1/2 ([5]; WM266.4 cells, compared with the control cancer cells): 71.9%
